Source: PubChem BioAssay
The list is a sample of the results.
PGC1a Ac signal = compounds raising PGC1a acetylation signal, primary screen, PGC1a modulator project, cell-based, U2OS, AlphaScreen, signal-increasing mode | overnight | activation, % at 15.6 µM | 350,000 compounds, 0.21% hits | AID 651723, 2012;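 active means every replicate reaching activation of at least 50%, whatever the mean replicate activation; inconclusive means replicates that disagree or another doubt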;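 further: hits raise the AlphaScreen acetylation signal above neutral controls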
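System – flag-PGC1a/GCN5 U2OS cells · Quantity – 7000 U2OS cells per well · Signal – AlphaScreen proximity luminescence, anti-acetyl-lysine antibody · Schedule – overnight compound treatment, 37 °C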
G6PC hep suppr = suppressors of forskolin-stimulated G6PC mRNA, dose response, PGC-1a acetylation activator project, cell-based, hepatocytes, RT-qPCR, cherry-picked samples; shares compounds with PGC1a Ac signal; primary mouse hepatocytes; G6PC suppression (normalized activity, % of positive control; higher = more suppression), % at 26 µM; 240 tested, under 10 active;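 active means dose curves showing G6PC suppression whose half-maximal dose is at most twice the top valid dose; inconclusive means flat curves with moderate negative activity, or unreliable fits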;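 further: G6PC expression relative to GAPDH housekeeping gene as delta delta Ct; 0% = median of neutral control wells and 100% = median of positive control wells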
PCK1 hep suppr = suppression of PCK1 mRNA in primary hepatocytes, dose response, PGC-1a acetylation activator project, cell-based, primary mouse hepatocytes, RT-qPCR, cherry-pick. AID 743465, 2014. forskolin-stimulated. shares compounds with PGC1a Ac signal. PCK1 expression decrease, unspecified at 26 µM. 230 tested, under 10 active;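 active means compounds lowering PCK1 expression whose fitted half-maximal concentration is at most twice the top tested dose; inconclusive means flat fit with moderate opposite-direction effect, or poor fit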;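 further: values are delta delta Ct of PCK1 relative to GAPDH; higher delta delta Ct means lower PCK1 expression so positive values indicate hits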
PGC1a hep suppr = suppression of PGC-1a mRNA in primary hepatocytes, dose response, PGC-1a acetylation activator project, cell-based, primary mouse hepatocytes, RT-qPCR, cherry-pick | max activity (PGC-1a expression decrease), % | PGC-1a mRNA qPCR, forskolin; top dose 26 µM | AID 743467, 2014 | 240 tested, under 10 active | shares compounds with PGC1a Ac signal;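 active means compound lowering PGC-1a expression with fitted half-maximal concentration at most twice its top tested dose; inconclusive means flat curve with moderate opposite-direction effect, or poor fit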;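 further: 0% = neutral control wells median and 100% = positive control wells median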
* marks the source's active call; other numbers are inactive results; ? = inconclusive; . = not tested or not shown; [ ] = dose if it differs, or a comment.

SMILES	PGC1a Ac signal	G6PC hep suppr	PCK1 hep suppr	PGC1a hep suppr
O=C(O)C1C2CC3OC(=O)C1C3C2 (centres undefined)	-61.8	.	.	.
O=C(O)c1cc(N2CCCCC2)ccn1	-47.7	.	.	.
CCn1c(CSc2nnc3ccccn23)nc2cc(C(=O)O)ccc21	-47.5	.	.	.
O=C1c2ccccc2-c2c1cccc2C(=O)N1CCN(C(=O)c2ccco2)CC1	-42.9	.	.	.
O=P(COCCOCCOCCOCP(=O)(c1ccccc1)c1ccccc1)(c1ccccc1)c1ccccc1	-44.3	.	.	.
O=S(=O)(c1ccc(N2CCC(c3ccc(Cl)cc3)=N2)cc1)N(CCO)CCO	-42.6	.	.	.
CCNC(=O)NC(=O)COc1ccccc1C#N	-45.4	.	.	.
COc1ccc(S(=O)(=O)N2CCC(C(=O)N3CCC(C(N)=O)CC3)CC2)cc1Cl	-43.8	.	.	.
COc1ccc2c(c1)C(C)=CC(C)(C)N2S(=O)(=O)c1ccc(Br)cc1	83.0*	.	149	42.7
O=C(CCl)N=c1sccn1Cc1ccccc1Cl	-52.3	.	.	.
CCOc1cc(C)c(S(=O)(=O)N2CCCC2)cc1C	61.4*	.	.	.
COCCNC(=O)CN1CCC(NC(=O)C(C)(C)C)CC1	-44.6	.	.	.
CN1CCN(/N=C/c2ccc(N(c3ccccc3)c3ccccc3)cc2)CC1	-56.4	.	.	.
COc1ccc2nc(N3CCCC(C(=O)NCCCN4CCN(C)CC4)C3)sc2c1 (centres undefined)	-70.2	.	.	.
O=C(CN1CCC(n2c(=O)[nH]c3ccccc32)CC1)NCc1ccc(Cl)s1	.	-13.8	-6.26	15.1
COc1ccc(F)cc1CN1CCN(CC(=O)N2CCc3ccccc32)CC1	-43.9	.	.	.
Cc1cc(C(=O)CSc2nnc(-c3ccccc3)o2)c(C)n1CC1COc2ccccc2O1 (centres undefined)	-51.2	.	.	.
Cc1cccc(CS(=O)(=O)c2nnc([C@H](Cc3ccccc3)NC(=O)OC(C)(C)C)o2)c1	-59.8	.	.	.
CCc1nc(N)nc(N)c1-c1ccc(Cl)cc1	-48.1	.	.	.
COc1ccc(S(=O)(=O)N(C)C[C@H]2Oc3ccc(NC(=O)CCN4CCOCC4)cc3C(=O)N([C@@H](C)CO)C[C@@H]2C)cc1	-49.4	.	.	.
CC(=O)c1cccc(N(C(=O)Cn2nnc3ccccc32)C(C(=O)NCc2ccccc2)c2ccccn2)c1 (centres undefined)	?	-28.8	-11	-33.2
COc1ccc(C(CNC(=O)c2cccc(N(C)C)c2)N2CCCC2)cc1 (centres undefined)	-46.8	175.7	121	28.5
COc1ccc(C(=O)OCC(=O)NCc2ccc3c(c2)OCO3)cc1[N+](=O)[O-]	-45.6	.	.	.
O=C(c1ccco1)N1CCN(c2ncnc3scc(-c4cccs4)c23)CC1	-45.4	.	.	.
COc1ccc(-c2cn[nH]c2-c2ccc(O)cc2O)cc1	-42.1	.	.	.
SMILES	PGC1a Ac signal	G6PC hep suppr	PCK1 hep suppr	PGC1a hep suppr
O=C(CN1CCC(n2nnc3ccccc32)CC1)NCc1cccs1	191.8*	-14.8	-21.8	33.1
C[C@@H]1CN([C@H](C)CO)C(=O)c2cc(N(C)C)ccc2O[C@@H](C)CCCCO[C@H]1CN(C)C(=O)Nc1ccccc1	67.1*	-5.2[23.5 µM]	-7.95[23.5 µM]	16.9
COc1ccc(NC(=O)[C@H](Cc2c[nH]c3ccccc23)NC(=O)[C@@H]2Cc3ccccc3CN2)cc1	-63.5	.	.	.
CSc1ncccc1C(=O)N1CCN(C(=O)c2ccccc2)CC1	-43.6	.	.	.
O=C(Nc1ccc(CN2CCOCC2)cc1)c1ccc(F)cc1	-53.9	.	.	.
CN1CC=C2C(C#N)=C(N)C(C#N)(C#N)C(CCc3ccccc3)C2C1 (centres undefined)	-45.2	.	.	.
C[C@@H]1CN([C@@H](C)CO)C(=O)c2c(c3ccccc3n2C)-c2ccccc2CO[C@@H]1CN(C)C(=O)c1ccc(F)cc1	117.0*	35.0	151	207.0
O=S(=O)(c1ccc(Cl)cc1)N1[C@@H]2CNC[C@H]1C2c1ccc(-c2cccc(F)c2)cc1 (some centres undefined)	80.4*	10.0	47.2	110.3
O=C(NCc1ccc2c(c1)OCO2)c1ccc(NC(=O)C2CCCO2)cc1 (centres undefined)	66.4*	.	.	.
Cc1cc(N2CCN(C)CC2)nc2ccc(NC(=S)N3CCN(c4cccc(Cl)c4)CC3)cc12	-47.6	.	.	.
CN(C)S(=O)(=O)N1CCC(Cc2ccccc2)CC1	61.5*	.	.	.
O=C(C[C@H]1C[C@@H]2c3cc(NS(=O)(=O)c4ccc(F)cc4)ccc3O[C@@H]2[C@@H](CO)O1)N1CCc2ccccc2C1	-50.1	.	.	.
C[C@@H]1CN([C@H](C)CO)C(=O)c2cc(N(C)C)ccc2O[C@@H](C)CCCCO[C@H]1CN(C)C(=O)Cc1ccccc1	119.4*	13.8[23.5 µM]	53.3[23.5 µM]	103.4
CCOC(=O)c1c(NC(=O)c2ccoc2C)sc2c1CCC2	-57.4	.	.	.
Cc1ccc(NC(=O)CC2=NC(=O)C(CC(=O)Nc3ccccc3F)S2)cc1 (centres undefined)	-49.7	.	.	.
Cc1ccc(NC(=O)c2ccccc2)cc1-n1cnnn1	-40.3	.	.	.
O=C(c1ccc(F)cc1)C(CN1CCOCC1)c1ccccc1 (centres undefined)	-60.1	.	.	.
COc1ccc(N(C(=O)c2snc(C(N)=O)c2N)C(C(=O)NC2CCCCC2)c2ccc(C)o2)cc1 (centres undefined)	62.1*	-14.5	-44.9	37.1
COc1ccccc1CNS(=O)(=O)c1cc(C)ccc1OC	-43.2	.	.	.
COc1ccc(-c2nc(C#N)c(NCc3ccco3)o2)cc1	-51.8	.	.	.
O=C(O)CSCC(=O)NCc1ccc(Cl)cc1Cl	-41.2	.	.	.
COc1cccc2c1C(CO)N1C(C#N)C3CC(C(=O)O)C(C1C2)N3C (centres undefined)	-66.4	.	.	.
NC(=O)COC(=O)CC(NC(N)=O)c1ccc(Cl)cc1 (centres undefined)	-106.6	.	.	.
Cc1cc(C)c2c(-n3cccc3)c(C(=O)NNS(=O)(=O)c3ccccc3)sc2n1	173.4*	.	.	?
O=C(Cn1ncc(Cl)c(Cl)c1=O)c1ccc(Cl)cc1	-85.3	.	.	.
SMILES	PGC1a Ac signal	G6PC hep suppr	PCK1 hep suppr	PGC1a hep suppr
COc1ccc(C(=O)C(CN2CCOCC2)c2ccccc2)cc1F (centres undefined)	-114.0	.	.	.
CC(=O)c1ccc(Nc2cc(C)nc3ccc(C)cc23)cc1	-40.0	.	.	.
O=C(CN1C(=O)C2C3CC(C(Br)C3Br)C2C1=O)OCC(=O)c1cccc([N+](=O)[O-])c1 (centres undefined)	-75.8	.	.	.
COc1ccc(CCNC(=O)C2CCN(C(=O)c3ccc(F)cc3)CC2)cc1OC	-46.3	.	.	.
CSc1n[nH]c(NC(=O)c2c(-c3c(Cl)cccc3Cl)noc2C)n1	-64.7	.	.	.
Cc1ccc(-n2cccc2C(=S)N=P(N(C)C)(N(C)C)N(C)C)cc1	-84.8	.	.	.
O=S(=O)(c1cccc(F)c1)N1CCN(Cc2cc3c(cc2Br)OCCO3)CC1	108.0*	1.2	53.2	112.1
CCOc1ccc(CC(=O)Nc2ccc(NC(=O)c3ccco3)cc2)cc1OCC	133.4*	.	.	.
COc1cc(CN2CCN(Cc3ccccc3C(F)(F)F)CC2)cc(OC)c1OC	-63.3	.	.	.
CCOC(=O)C1=C(CNCc2ccc(C)cc2)NC(=O)NC1c1cc(C)ccc1C (centres undefined)	-50.1	.	.	.
